Among the data in ChEMBL document CHEMBL2157912, “Pyrido[1,2-a]pyrimidin-4-ones as antiplasmodial falcipain-2 inhibitors” (Bioorg Med Chem, 2012) are IC50 and inhibition values, retold here.

SMILES strings stand for the structures.

In general, IC50 refers to the concentration at which inhibition is half-maximal. A word on the inhibition: it is the drop in the measured response relative to a control, in per cent.

A short description of assay [1]: Inhibition of recombinant Plasmodium falciparum falcipain 2 incubated with compound for 10 mins before addition of Z-Phe-Arg-AMC substrate by fluorescence spectrophotometry. The method in brief: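 FP-2 (30 nM) was preincubated for 10 min at room temperature with a series of fixed compound concentrations (from DMSO stock) in 100 mM sodium acetate pH 5.5, 10 mM DTT. Z-Phe-Arg-AMC was added to 25 µM final and AMC fluorescence (355/460 nm) monitored 10 min. IC50 was determined only for compounds reaching ≥40% inhibition at 10 µM; values are means of three independent determinations.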

For assay [2], the system named is Plasmodium falciparum. Put plainly: Inhibition of recombinant Plasmodium falciparum falcipain 2 at 10 uM preincubated for 10 mins before addition of Z-Phe-Arg-AMC substrate by fluorescence spectrophotometry. The method in brief: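 Soluble recombinant FP-2 (30 nM) preincubated with compound at 10 µM for 10 min at room temperature in 100 mM sodium acetate pH 5.5 with 10 mM DTT. Compound was diluted from DMSO stock. Z-Phe-Arg-AMC was then added (25 µM final), and fluorescence (ex 355/em 460 nm) was followed for 10 min at room temperature. % inhibition = [1 − Ftest/Fcontrol]×100; mean of three independent determinations.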

The subject of assay [3] is Plasmodium falciparum. Kind of assay: Inhibition of recombinant Plasmodium falciparum falcipain 2 at 2 uM preincubated for 10 mins before addition of Z-Phe-Arg-AMC substrate by fluorescence spectrophotometry.

With `Cc1ccn2c(=O)c(NC(=O)OCc3ccccn3)cnc2c1`, the IC50 in assay [1] worked out at 18 µM. Besides, in the assay on Plasmodium falciparum [2], the inhibition is 42%.
As for `COc1ccc(N2CCN(C(=O)Nc3cnc4ccccn4c3=O)CC2)cc1`, the inhibition in the assay with Plasmodium falciparum [2] was determined as 43%.
As to `O=C(NCCCN1CCOCC1)Nc1cnc2ccccn2c1=O`, the inhibition with Plasmodium falciparum [2] is 25%.
On the same count and under the same terms, the result for `O=C(NCc1ccc2c(c1)OCO2)c1cnc2ccc(Cl)cn2c1=O` reads 24%.
Still for that read-out and setting: the result for `Cc1ccn2c(=O)c(NC(=O)OCc3ccccc3)cnc2c1` reads 31%.
For the molecule `O=C(NCCc1cccs1)Nc1cnc2ccccn2c1=O`, the IC50 in assay [1] was found to be 14 µM. For the same molecule, in the assay with Plasmodium falciparum [2], the inhibition was 44%.
The corresponding values for `O=C(NCCN1CCOCC1)Nc1cnc2ccc(Cl)cn2c1=O` are 7 µM and 68%.
As for `O=C(NCc1ccc2c(c1)OCO2)c1cnc2ccccn2c1=O`, in the assay with Plasmodium falciparum [2], the inhibition was 7%.
The same measure, in the same setting: the result for `Cc1ccn2c(=O)c(C(=O)NCc3ccc(F)cc3)cnc2c1` reads 6%.
As to `COc1ccc(N2CCN(C(=O)Nc3cnc4cc(C)ccn4c3=O)CC2)cc1`, the half-inhibitory concentration (IC50) in assay [1] was determined as 19 µM. In addition, the inhibition with Plasmodium falciparum [2] was found to be 46%.
Regarding `CC(C)C[C@H](NC(=O)[C@H]1O[C@@H]1C(=O)O)C(=O)NCCCCN=C(N)N` [E-64], the IC50 in assay [1] came out at 0.02 µM. Further, the inhibition in the assay with Plasmodium falciparum [3] worked out at 92%.
With `CC(=O)NCCNC(=O)Nc1cnc2cc(C)ccn2c1=O`, the inhibition in the assay on Plasmodium falciparum [2] amounted to 15%.
Consider `O=C(NCCc1cccs1)Nc1cnc2ccc(Cl)cn2c1=O`, for which the IC50 in assay [1] turned out to be 23 µM. Further, in the assay on Plasmodium falciparum [2], the inhibition turned out to be 42%.
Regarding `COc1ccc(N2CCN(C(=O)Nc3cnc4ccc(Cl)cn4c3=O)CC2)cc1`, the inhibition with Plasmodium falciparum [2] amounted to 36%.
Still for that read-out and setting: the same measure for `Cc1ccn2c(=O)c(NC(=O)NCCN3CCOCC3)cnc2c1`: 27%; for `O=C(NCc1ccc(Cl)cc1)Nc1cnc2ccccn2c1=O`: 39%.
In the case of `O=C(Nc1cnc2ccc(Cl)cn2c1=O)N1CCN(c2ccccn2)CC1`, the IC50 in assay [1] turned out to be 12 µM. Besides, in the assay on Plasmodium falciparum [2], the inhibition is 41%.
The corresponding values for `COCCNC(=O)Nc1cnc2cc(C)ccn2c1=O` are 6 µM and 63%.
Take `COCCNC(=O)Nc1cnc2ccccn2c1=O`: the inhibition in the assay on Plasmodium falciparum [2] amounted to 31%.
In the case of `Cc1ccn2c(=O)c(NC(=O)NCCc3cccs3)cnc2c1`, the IC50 in assay [1] was 21 µM. In addition, the inhibition in the assay with Plasmodium falciparum [2] is 45%.
As for `O=C(Nc1cnc2ccccn2c1=O)N1CCN(c2ccccn2)CC1`, the IC50 in assay [1] was found to be 15 µM. The inhibition in the assay on Plasmodium falciparum [2] amounted to 46%.
As to `Cc1ccn2c(=O)c(NC(=O)N3CCN(C(c4ccccc4)c4ccccc4)CC3)cnc2c1`, the inhibition in the assay on Plasmodium falciparum [2] came to 23%.
Consider `COc1ccc(CNC(=O)Nc2cnc3ccccn3c2=O)cc1`, for which the inhibition in the assay with Plasmodium falciparum [2] was 18%.
The same measure, in the same setting: the result for `O=C(Nc1cnc2ccccn2c1=O)OCc1ccccc1` reads 12%.
Turning to `CC(=O)NCCNC(=O)Nc1cnc2ccccn2c1=O`, in assay [1], the IC50 amounted to 16 µM. In addition, the inhibition in the assay on Plasmodium falciparum [2] was found to be 46%.
As for `O=C(Nc1cnc2ccccn2c1=O)OCc1ccccn1`, in the assay on Plasmodium falciparum [2], the inhibition is 18%.
On the same count and under the same terms, the result for `Cc1ccn2c(=O)c(NC(=O)N3CCN(c4ccccn4)CC3)cnc2c1` reads 37%.
